Consider 36 compounds from ChEMBL document CHEMBL1681781, “Structure based design and syntheses of amino-1H-pyrazole amide derivatives as selective Raf kinase inhibitors in melanoma cells” (Bioorg Med Chem, 2011).

The source made the active and inactive calls. The calls are words filed in the database; no cut-off is given here. Some results are limits rather than exact numbers.

The GI50 is the concentration at which growth is held to half of that of the control. Broadly, the IC50 is the concentration at which inhibition is half-maximal.

The subject of one experiment is HS27. The experiment is described as follows: Antiproliferative activity against human HS27 cells assessed as growth inhibition after 24 hrs by MTT assay. The experiment is classed as functional. The settings on record: HS27, 24 h.
Experiment [1] in a line: (§1) Antiproliferative activity against human A375P cells assessed as growth inhibition after 24 hrs by MTT assay. In kind it is functional. The method in brief: (§2)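 A375P cells kept in DMEM with 10% FBS and 1% penicillin/streptomycin at 37 °C under 5% CO2. Cells lifted with 0.05% trypsin–0.02% EDTA, seeded at 5 × 10^3 cells/well and left 24 h before dosing. Test compounds given as a 3-fold serial dilution over 12 points. Viability read by MTT reduction, absorbance at 590 nm.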
(Tetrazolium dyes change colour on reduction, which living cells bring about.)

Experiment [2] deals with RAF proto-oncogene serine/threonine-protein kinase (Homo sapiens, UniProt P04049). Briefly: Inhibition of C-Raf assessed as [33P]gamma-ATP incorporation into substrate after 40 mins by scintillation counting. The method in brief:
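Human C-RAF (5–10 mU) in 25 mM Tris pH 7.5, 0.02 mM EGTA, 10 mM Mg acetate, with 0.66 mg/mL myelin basic protein as substrate and [γ-33P]ATP. Reaction started by adding the Mg-ATP mix and run 40 min at room temperature. Stopped with 3% phosphoric acid, spotted on P30 filtermat, washed in 75 mM phosphoric acid and methanol, then scintillation counted.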

Experiment [3] has as its system Serine/threonine-protein kinase B-raf (Homo sapiens), P15056 [V600E]. The experiment is described as follows: Inhibition of B-Raf V600E mutant.
Another experiment has as its system A375P. The description is as §1. The experiment is classed as functional. The method in brief: as §2
Experiment [4] deals with Serine/threonine-protein kinase mTOR (Homo sapiens, UniProt P42345). Briefly: inhibition of mTOR.

Chain of Serine/threonine-protein kinase B-raf (Homo sapiens), P15056 [V600E] (P15056 whole entry V600E): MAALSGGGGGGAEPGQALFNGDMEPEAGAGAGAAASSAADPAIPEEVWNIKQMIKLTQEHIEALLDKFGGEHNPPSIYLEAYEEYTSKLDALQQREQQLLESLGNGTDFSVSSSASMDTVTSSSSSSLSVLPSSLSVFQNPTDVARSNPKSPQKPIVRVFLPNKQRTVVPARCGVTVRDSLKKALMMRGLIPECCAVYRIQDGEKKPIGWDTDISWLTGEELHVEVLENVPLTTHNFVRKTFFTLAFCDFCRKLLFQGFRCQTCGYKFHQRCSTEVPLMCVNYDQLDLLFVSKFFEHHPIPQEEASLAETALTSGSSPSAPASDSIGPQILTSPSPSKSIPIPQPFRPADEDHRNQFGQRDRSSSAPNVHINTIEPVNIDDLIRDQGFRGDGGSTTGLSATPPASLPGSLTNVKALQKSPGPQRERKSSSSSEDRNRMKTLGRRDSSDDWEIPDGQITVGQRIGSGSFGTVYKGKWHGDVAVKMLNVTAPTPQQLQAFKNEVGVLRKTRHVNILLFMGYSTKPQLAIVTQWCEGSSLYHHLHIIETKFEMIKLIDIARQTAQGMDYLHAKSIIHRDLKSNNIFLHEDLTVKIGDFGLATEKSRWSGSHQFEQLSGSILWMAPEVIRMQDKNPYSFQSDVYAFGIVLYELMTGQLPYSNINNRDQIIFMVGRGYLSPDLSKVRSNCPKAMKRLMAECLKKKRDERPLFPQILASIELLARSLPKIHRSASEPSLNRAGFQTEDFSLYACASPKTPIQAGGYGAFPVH
Chain of RAF proto-oncogene serine/threonine-protein kinase (P04049 whole entry): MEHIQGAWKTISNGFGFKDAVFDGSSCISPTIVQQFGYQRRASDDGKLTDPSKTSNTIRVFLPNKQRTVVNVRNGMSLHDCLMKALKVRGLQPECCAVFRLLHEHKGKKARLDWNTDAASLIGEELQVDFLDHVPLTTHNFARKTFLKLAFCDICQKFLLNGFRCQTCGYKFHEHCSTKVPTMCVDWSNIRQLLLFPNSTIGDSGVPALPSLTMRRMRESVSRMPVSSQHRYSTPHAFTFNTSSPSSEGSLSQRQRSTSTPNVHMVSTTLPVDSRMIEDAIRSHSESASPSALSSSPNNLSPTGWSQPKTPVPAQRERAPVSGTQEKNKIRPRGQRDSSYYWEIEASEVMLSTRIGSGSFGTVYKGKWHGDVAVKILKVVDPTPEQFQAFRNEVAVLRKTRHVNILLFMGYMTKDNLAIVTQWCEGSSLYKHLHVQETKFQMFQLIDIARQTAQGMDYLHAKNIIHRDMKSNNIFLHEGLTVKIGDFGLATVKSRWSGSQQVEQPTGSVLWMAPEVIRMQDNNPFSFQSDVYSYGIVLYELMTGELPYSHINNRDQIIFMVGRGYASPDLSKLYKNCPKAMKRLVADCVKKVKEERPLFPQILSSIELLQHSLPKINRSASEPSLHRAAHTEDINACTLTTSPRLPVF

Regarding `COc1ccc(Cn2ncc(NC(=O)c3cc(NC(=O)Nc4ccc(C(F)(F)F)cc4)ccc3C)c2N)cc1`, the GI50 (with HS27; in experiment [1]) was over 30 µM throughout.

Regarding `COc1ccc(Cn2ncc(NC(=O)c3ccc(NC(=O)Nc4ccc(Cl)c(C(F)(F)F)c4)cc3C)c2N)cc1`, the IC50 in experiment [2] came out at 8.32 µM. The inhibition result in experiment [3] was “inactive”. Besides, the GI50 in the experiment on HS27 was over 30 µM; in experiment [1] it was 33.2 µM.

As for `COc1ccc(Cn2ncc(NC(=O)c3cc(NC(=O)Nc4ccc(C(F)(F)F)cc4C(F)(F)F)ccc3C)c2N)cc1`, the GI50 in the experiment on HS27 was over 30 µM. For the same compound, in the experiment with A375P, the GI50 entry is “inactive”.

Consider `COc1ccc(Cn2ncc(NC(=O)c3ccc(NC(=O)Nc4cc(C(F)(F)F)ccc4N4CCOCC4)cc3C)c2N)cc1`, for which the GI50 was over 30 µM with HS27 and over 100 µM in experiment [1].

`COc1ccc(Cn2ncc(NC(=O)c3ccc(NC(=O)Nc4ccc(Cl)c(Cl)c4)cc3C)c2N)cc1`: the values for the GI50 (in the experiment on HS27; in experiment [1]) were over 30 µM and 4.12 µM, respectively.

Regarding `COc1ccc(Cn2ncc(NC(=O)c3cc(NC(=O)c4ncc(-c5ccncc5)s4)ccc3C)c2N)cc1`, the GI50 with HS27 was over 30 µM. For the same compound, the GI50 result in the experiment with A375P is “inactive”.

As for `Cc1ccc(NC(=O)Nc2ccc(Cl)c(C(F)(F)F)c2)cc1C(=O)Nc1cnn(Cc2ccccc2)c1N`, the figures for the GI50 (in the experiment on HS27; in experiment [1]) were over 30 µM and 15.9 µM, respectively.

With `COc1ccc(Cn2ncc(NC(=O)c3ccc(NC(=O)Nc4ccc(Cl)cc4)cc3C)c2N)cc1`, the GI50 in the experiment with HS27 was over 30 µM. Further, the GI50 result in the experiment on A375P is “inactive”.

As to `COc1ccc(Cn2ncc(NC(=O)c3cc(NC(=O)Nc4cc(Cl)c(Cl)cc4Cl)ccc3C)c2N)cc1`, the GI50 in the experiment on HS27 is over 30 µM; in experiment [1], 11.4 µM.

Consider `COc1ccc(Cn2ncc(NC(=O)c3ccc(NC(=O)Nc4cc(N5CCOCC5)cc(C(F)(F)F)c4)cc3C)c2N)cc1`, for which the figures for the GI50 (with HS27; in experiment [1]) were over 30 µM and 51.5 µM, respectively.

As for `O=c1cc(N2CCOCC2)oc2c(-c3ccccc3)cccc12` [LY-294002], the half-maximal inhibitory concentration (IC50) in experiment [4] worked out at 3.02 µM.

In the case of `CNC(=O)c1cc(Oc2ccc(NC(=O)Nc3ccc(Cl)c(C(F)(F)F)c3)cc2)ccn1` [SORAFENIB], in experiment [1], the GI50 came to 5.58 µM.

With `COc1ccc(Cn2ncc(NC(=O)c3cc(NC(=O)Nc4ccc(Cl)cc4)ccc3C)c2N)cc1`, the GI50 was over 30 µM in the experiment with HS27 and 8.73 µM in experiment [1].

For `COc1ccc(Cn2ncc(NC(=O)c3cc(NC(=O)c4ccc(-c5cc(C(F)(F)F)ccc5Cl)o4)ccc3C)c2N)cc1`, the GI50 with HS27 is over 30 µM. For the same compound, the GI50 result in the experiment on A375P is “inactive”.

For `COc1ccc(Cn2ncc(NC(=O)c3ccc(NC(=O)c4cnn(-c5ccccc5)c4C(F)(F)F)cc3C)c2N)cc1`, the 50% growth inhibitory concentration (GI50) with HS27 was over 30 µM. Besides, the GI50 result with A375P is “inactive”.

As to `COc1ccc(Cn2ncc(NC(=O)c3ccc(NC(=O)c4cc(-c5ccc(Cl)cc5)on4)cc3C)c2N)cc1`, the GI50 was over 30 µM with HS27 and 24.9 µM in experiment [1].

Consider `COc1ccc(Cn2ncc(NC(=O)c3ccc(NC(=O)c4cc5ccccc5s4)cc3C)c2N)cc1`, for which the GI50 (in the experiment with HS27; in experiment [1]) was over 30 µM in each case.

Turning to `COc1ccc(Cn2ncc(NC(=O)c3cc(NC(=O)c4ccnc(Cl)c4)ccc3C)c2N)cc1`, the GI50 with HS27 is over 30 µM. Also, the GI50 result with A375P is “inactive”.

For the compound `COc1ccc(Cn2ncc(NC(=O)c3ccc(NC(=O)Nc4nccc(C(F)(F)F)n4)cc3C)c2N)cc1`, in the experiment on HS27, the GI50 was over 30 µM. Further, in the experiment with A375P, the GI50 result is “inactive”.

In the case of `COc1ccc(Cn2ncc(NC(=O)c3cc(NC(=O)c4cccc(C(F)(F)F)c4)ccc3C)c2N)cc1`, the IC50 in experiment [2] was 0.0224 µM. The inhibition entry in experiment [3] is “inactive”. The GI50 in the experiment with HS27 is over 30 µM; in experiment [1], 5.53 µM.

For the compound `COc1ccc(Cn2ncc(NC(=O)c3cc(NC(=O)c4cnn(-c5ccc(Cl)cc5)c4C(F)(F)F)ccc3C)c2N)cc1`, the GI50 (in the experiment with HS27; in experiment [1]) was over 30 µM throughout.

Turning to `COc1ccc(Cn2ncc(NC(=O)c3ccc(NC(=O)c4cc(C)on4)cc3C)c2N)cc1`, the GI50 in the experiment with HS27 was over 30 µM. Besides, in the experiment on A375P, the GI50 result was “inactive”.

As for `COc1ccc(Cn2ncc(NC(=O)c3ccc(NC(=O)Nc4cc(-n5cnc(C)c5)cc(C(F)(F)F)c4)cc3C)c2N)cc1`, the GI50 in the experiment with HS27 is over 30 µM; in experiment [1], 5.71 µM.

As for `COc1ccc(Cn2ncc(NC(=O)c3cc(NC(=O)Nc4c(Cl)cccc4Cl)ccc3C)c2N)cc1`, the GI50 in the experiment with HS27 is over 30 µM. Further, the GI50 result with A375P is “inactive”.

Turning to `O=C1Nc2ccc(I)cc2C1=Cc1cc(Br)c(O)c(Br)c1`, the IC50 in experiment [3] worked out at 0.00386 µM.

In the case of `COc1ccc(Cn2ncc(NC(=O)c3cc(NC(=O)Nc4cc(C)no4)ccc3C)c2N)cc1`, the GI50 with HS27 is over 30 µM. Also, in the experiment on A375P, the GI50 result was “inactive”.

As for `COc1ccc(Cn2ncc(NC(=O)c3cc(NC(=O)NC4CCCCC4)ccc3C)c2N)cc1`, the GI50 in the experiment on HS27 is over 30 µM. The GI50 result with A375P is “inactive”.

`COc1ccc(Cn2ncc(NC(=O)c3cc(NC(=O)c4cc(-c5ccc(Cl)cc5)on4)ccc3C)c2N)cc1`: the GI50 in the experiment with HS27 is over 30 µM; in experiment [1], 1.39 µM.

On to `COc1ccc(Cn2ncc(NC(=O)c3ccc(NC(=O)c4cc5ccccc5o4)cc3C)c2N)cc1`, for which the GI50 (with HS27; in experiment [1]) was over 30 µM in each case.

For `COc1ccc(Cn2ncc(NC(=O)c3cc(NC(=O)c4cc(-n5cnc(C)c5)cc(C(F)(F)F)c4)ccc3C)c2N)cc1`, the GI50 is over 30 µM in the experiment on HS27 and 11.3 µM in experiment [1].

Take `COc1ccc(Cn2ncc(NC(=O)c3cc(NC(=O)c4cc(N5CCN(C)CC5)cc(C(F)(F)F)c4)ccc3C)c2N)cc1`: in experiment [2], the IC50 amounted to 0.24 µM. The inhibition entry in experiment [3] was “inactive”. The results for the GI50 (in the experiment with HS27; in experiment [1]) were over 30 µM and 4.51 µM, respectively.

For `COc1ccc(Cn2ncc(NC(=O)c3ccc(NC(=O)Nc4cccc(C(F)(F)F)c4)cc3C)c2N)cc1`, the GI50 (with HS27; in experiment [1]) was over 30 µM each time.

With `COc1ccc(Cn2ncc(NC(=O)c3ccc(NC(=O)c4cnccn4)cc3C)c2N)cc1`, the GI50 in the experiment on HS27 is over 30 µM. In addition, the GI50 result in the experiment on A375P was “inactive”.

Turning to `COc1ccc(Cn2ncc(NC(=O)c3ccc(NC(=O)Nc4cccc(Cl)c4)cc3C)c2N)cc1`, the GI50 with HS27 is over 30 µM; in experiment [1], 36.5 µM.

For `COc1ccc(Cn2ncc(NC(=O)c3cc(NC(=O)Nc4cccc(Cl)c4)ccc3C)c2N)cc1`, the GI50 is over 30 µM with HS27 and 0.21 µM in experiment [1].

Turning to `COc1ccc(Cn2ncc(NC(=O)c3cc(NC(=O)c4ccc([N+](=O)[O-])c(C(F)(F)F)c4)ccc3C)c2N)cc1`, the GI50 in the experiment with HS27 is over 30 µM; in experiment [1], 27.9 µM.
